According to ChEMBL document CHEMBL3580574, “Design, Synthesis, and Biological Evaluation of Hexacyclic Tetracyclines as Potent, Broad Spectrum Antibacterial Agents” (J Med Chem, 2015):
Values after ≈ are worked out from the molar mass of the structure shown.

What was measured:
Pseudomonas aeruginosa [1] = experiment: Antibacterial activity against Pseudomonas aeruginosa 1145 infected in immunocompetent BALB/c mouse lung infection model assessed as log reduction in colony forming units at 40 mg/kg, iv bid administered at 2 hrs and 12 hrs post-infection measured 24 hrs post-drug treatment; type: functional
Method in brief: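 Female BALB/c mice (18−20 g) received intranasal inoculum under light anesthesia. IV treatment at 2 and 12 h postinfection, six mice per group per dose. An untreated group was harvested at 2 h. Lungs were taken 24 h after treatment start, weighed, homogenized, diluted and plated on MacConkey medium overnight at 37 °C, 5% CO2. Read-out: CFU per gram lung.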

Pseudomonas aeruginosa [2] = experiment: Antibacterial activity against Pseudomonas aeruginosa 1145 assessed as bacterial growth inhibition by susceptibility testing assay; type: functional
Method in brief: (§1)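 Broth microdilution MIC per CLSI in 96-well plates; compound stocks prepared and serially diluted in sterile deionized water; cation-adjusted Mueller Hinton broth prepared fresh and held at 4 °C before testing, supplemented with lysed horse blood as appropriate; runs accepted when comparator antibiotics fell within QC ranges for appropriate ATCC quality control strains.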

Pseudomonas aeruginosa [3] = experiment: Antibacterial activity against Pseudomonas aeruginosa 694 infected in immunocompetent CD-1 mouse thigh infection model assessed as log reduction in colony forming units at 5 mg/kg, iv administered twice daily at 2 hrs and 12 hrs post-infection measured 24 hrs post-drug treatment (reference value: 1.8 log10CFU); type: functional
Method in brief: (§2)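 Thigh model: inoculum given intramuscularly into the right thigh on day 0. IV dosing with vehicle, test agent or comparator at 2 and 12 h postinfection. Untreated groups were harvested at 2 and 24 h. Thigh muscle was collected at 24 h postinfection, homogenized in PBS pH 7.4, diluted and plated on Brain Heart Infusion agar + 0.5% charcoal. Read-out: CFU per gram thigh.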

Pseudomonas aeruginosa [4] = experiment: Antibacterial activity against Pseudomonas aeruginosa 694 infected in iv dosed immunocompetent CD-1 mouse thigh infection model assessed as reduction in colony forming units administered twice daily at 2 hrs and 12 hrs post-infection measured 24 hrs post-drug treatment; type: functional, organism-based; method in brief: as §2
Escherichia coli [5] = experiment: Antibacterial activity against Escherichia coli 107 ATCC 25922 assessed as bacterial growth inhibition by susceptibility testing assay; type: functional
Method in brief: (§3)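 Broth microdilution MIC per CLSI in cation-adjusted Mueller Hinton broth, made fresh and held at 4 °C before testing. Medium supplemented with lysed horse blood where appropriate. Compound stocks prepared and serially diluted in sterile deionized water. Runs were accepted against QC ranges for comparator antibiotics and ATCC QC strains.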

Streptococcus pneumoniae = experiment: Antibacterial activity against tet(M) tetracycline-resistant Streptococcus pneumoniae 160 assessed as bacterial growth inhibition by susceptibility testing assay; type: functional
Pseudomonas aeruginosa [6] = experiment: Ratio of tetracycline IC50 to compound IC50 for antitranslational activity in Pseudomonas aeruginosa 555 BAA-47 by in vitro coupled transcription/translation assay; type: functional
Enterobacter cloacae = experiment: Antibacterial activity against tet(A) tetracycline-resistant Enterobacter cloacae 603 assessed as bacterial growth inhibition by susceptibility testing assay; type: functional; method in brief: as §1
Proteus mirabilis = experiment: Antibacterial activity against Proteus mirabilis 385 assessed as bacterial growth inhibition by susceptibility testing assay; type: functional; method in brief: as §3
Staphylococcus aureus [7] = experiment: Antibacterial activity against tet(K) tetracycline-resistant Staphylococcus aureus 158 assessed as bacterial growth inhibition by susceptibility testing assay; type: functional
Burkholderia cenocepacia = experiment: Antibacterial activity against Burkholderia cenocepacia 240 assessed as bacterial growth inhibition by susceptibility testing assay; type: functional
Method in brief: (§4)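 Medium supplemented with lysed horse blood where appropriate. Compound stocks prepared and serially diluted in sterile deionized water. Runs were accepted against QC ranges for comparator antibiotics and ATCC QC strains.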

Staphylococcus aureus [8] = experiment: Antibacterial activity against Staphylococcus aureus 101 ATCC 29213 assessed as bacterial growth inhibition by susceptibility testing assay; type: functional; method in brief: as §3
Enterococcus faecium = experiment: Antibacterial activity against tet(M) tetracycline-resistant Enterococcus faecium 404 assessed as bacterial growth inhibition by susceptibility testing assay; type: functional
[9] = test system: Stenotrophomonas maltophilia; experiment: Antibacterial activity against Stenotrophomonas maltophilia 256 assessed as bacterial growth inhibition by susceptibility testing assay; type: functional; method in brief: as §4
Pseudomonas aeruginosa [10] = experiment: Antibacterial activity against Pseudomonas aeruginosa 694 assessed as bacterial growth inhibition by susceptibility testing assay; type: functional; method in brief: as §3
Pseudomonas aeruginosa [11] = experiment: Antitranslational activity in Pseudomonas aeruginosa 555 BAA-47 assessed as ribosomal inhibition by in vitro coupled transcription/translation assay; type: functional
Method in brief: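 P. aeruginosa coupled transcription/translation reactions with a luciferase reporter, run 60 min at 37 °C. Reactions were stopped on ice for 5 min, then luciferase substrate was added and luminescence read. Percent luminescence was plotted against inhibitor concentration, and 50% inhibition versus untreated controls was taken as the IC50.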

Pseudomonas aeruginosa [12] = experiment: Antibacterial activity against Pseudomonas aeruginosa 555 BAA-47 assessed as bacterial growth inhibition by susceptibility testing assay; type: functional; method in brief: as §3
Staphylococcus aureus [13] = experiment: Antibacterial activity against methicillin-resistant, tet(M) tetracycline-resistant Staphylococcus aureus 161 assessed as bacterial growth inhibition by susceptibility testing assay; type: functional; method in brief: as §1
Acinetobacter baumannii = experiment: Antibacterial activity against tet(B) tetracycline-resistant Acinetobacter baumannii 250 assessed as bacterial growth inhibition by susceptibility testing assay; type: functional; method in brief: as §1
Klebsiella pneumoniae = experiment: Antibacterial activity against Klebsiella pneumoniae 457 harboring CTX-M-15 gene assessed as bacterial growth inhibition by susceptibility testing assay; type: functional; method in brief: as §1
Escherichia coli [14] = experiment: Antibacterial activity against tet(A) tetracycline-resistant Escherichia coli 155 assessed as bacterial growth inhibition by susceptibility testing assay; type: functional; method in brief: as §1
Enterococcus faecalis = experiment: Antibacterial activity against tet(M) tetracycline-resistant Enterococcus faecalis 327 assessed as bacterial growth inhibition by susceptibility testing assay; type: functional; method in brief: as §1

Structure (SMILES): NCC[C@H](O)C(=O)N[C@@H]1C[C@H](N)[C@@H](O[C@H]2O[C@H](CN)[C@@H](O)[C@H](O)[C@H]2O)[C@H](O)[C@H]1O[C@H]1O[C@H](CO)[C@@H](O)[C@H](N)[C@H]1O [AMIKACIN]
- log10CFU/g (Pseudomonas aeruginosa [1]): 2
- MIC (Pseudomonas aeruginosa [2]): 1 µg/mL (≈ 1.71 µM)

Structure (SMILES): C[C@H]1COc2c(N3CCN(C)CC3)c(F)cc3c(=O)c(C(=O)O)cn1c23.C[C@H]1COc2c(N3CCN(C)CC3)c(F)cc3c(=O)c(C(=O)O)cn1c23.O [LEVOFLOXACIN]
- log10CFU/g (Pseudomonas aeruginosa [3]): 4.5

Structure (SMILES): CN(C)[C@@H]1C(O)=C(C(N)=O)C(=O)[C@@]2(O)C(O)=C3C(=O)c4c(O)c5c(c(F)c4C[C@H]3C[C@@H]12)[C@@H]1[C@@H](CCN1C)CN5 (stereo in doubt; 10c) [listing 1 of 2 here]
- inhibition (Pseudomonas aeruginosa [4]): Dose-dependent effect

Structure (SMILES): CN(C)[C@@H]1C(O)=C(C(N)=O)C(=O)[C@@]2(O)C(O)=C3C(=O)c4c(O)c5c(c(F)c4C[C@H]3C[C@@H]12)[C@@H]1[C@@H](CCN1C)CN5 (stereo in doubt; 10c) [listing 2 of 2 here]
- MIC (Escherichia coli [5]): 0.0625 µg/mL (≈ 0.115 µM)
- MIC (Streptococcus pneumoniae): <=0.0156 ug ml-1
- Ratio IC50 (Pseudomonas aeruginosa [6]): 10
- MIC (Enterobacter cloacae): 0.5 µg/mL (≈ 0.922 µM)
- MIC (Proteus mirabilis): 0.5 µg/mL (≈ 0.922 µM)
- MIC (Staphylococcus aureus [7]): 0.0625 µg/mL (≈ 0.115 µM)
- MIC (Burkholderia cenocepacia): 8 µg/mL (≈ 14.7 µM)
- MIC (Staphylococcus aureus [8]): 0.25 µg/mL (≈ 0.461 µM)
- MIC (Enterococcus faecium): 0.0625 µg/mL (≈ 0.115 µM)
- MIC [9]: 1 µg/mL (≈ 1.84 µM)
- MIC (Pseudomonas aeruginosa [10]): 8 µg/mL (≈ 14.7 µM)
- log10CFU/g (Pseudomonas aeruginosa [1]): 4
- IC50 (Pseudomonas aeruginosa [11]): 0.21 µM
- MIC (Pseudomonas aeruginosa [2]): 4 µg/mL (≈ 7.37 µM)
- MIC (Pseudomonas aeruginosa [12]): 4 µg/mL (≈ 7.37 µM)
- MIC (Staphylococcus aureus [13]): 0.5 µg/mL (≈ 0.922 µM)
- MIC (Acinetobacter baumannii): 2 µg/mL (≈ 3.69 µM)
- MIC (Klebsiella pneumoniae): 0.5 µg/mL (≈ 0.922 µM)
- MIC (Escherichia coli [14]): 0.5 µg/mL (≈ 0.922 µM)
- MIC (Enterococcus faecalis): 0.125 µg/mL (≈ 0.23 µM)
